Assays:
Blood [1] = test: Biodistribution in Kunming mouse blood at 1 uCi, iv after 60 mins by gamma counting; assay type: ADME, organism-based; details: in vivo, 1 h
In short: (§1)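 Female normal KunMing mice, about 20 g. [125I]-labelled tracer (1 μCi) in 100 μL saline injected into the tail vein. Mice killed at set times after injection; organs removed, weighed and counted in a gamma counter. %ID/g of wet tissue calculated against diluted aliquots of the injected dose.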

Kidney [2] = test: Biodistribution in Kunming mouse kidney at 1 uCi, iv after 120 mins by gamma counting; assay type: ADME, organism-based; details: in vivo, 2 h; in short: as §1
Blood [3] = test: Biodistribution in Kunming mouse blood at 1 uCi, iv after 120 mins by gamma counting; assay type: ADME, organism-based; details: in vivo, 2 h; in short: as §1
Brain [4] = test: Biodistribution in Kunming mouse brain at 1 uCi, iv after 120 mins by gamma counting; assay type: ADME, organism-based; details: in vivo, 2 h; in short: as §1
Brain [5] = test: Biodistribution in Kunming mouse brain at 1 uCi, iv after 15 mins by gamma counting; assay type: ADME, organism-based; details: in vivo, 0.25 h; in short: as §1
Stomach [6] = test: Biodistribution in Kunming mouse stomach assessed per organ at 1 uCi, iv after 30 mins by gamma counting; assay type: ADME, organism-based; details: in vivo, 0.5 h; in short: as §1
Kidney [7] = test: Biodistribution in Kunming mouse kidney at 1 uCi, iv after 2 mins by gamma counting; assay type: ADME, organism-based; details: in vivo; in short: as §1
Spleen [8] = test: Biodistribution in Kunming mouse spleen at 1 uCi, iv after 2 mins by gamma counting; assay type: ADME, organism-based; details: in vivo; in short: as §1
Stomach [9] = test: Biodistribution in Kunming mouse stomach assessed per organ at 1 uCi, iv after 120 mins by gamma counting; assay type: ADME, organism-based; details: in vivo, 2 h; in short: as §1
Spleen [10] = test: Biodistribution in Kunming mouse spleen at 1 uCi, iv after 30 mins by gamma counting; assay type: ADME, organism-based; details: in vivo, 0.5 h; in short: as §1
Muscle tissue [11] = test: Biodistribution in Kunming mouse muscle at 1 uCi, iv after 15 mins by gamma counting; assay type: ADME, organism-based; details: in vivo, 0.25 h; in short: as §1
Muscle tissue [12] = test: Biodistribution in Kunming mouse muscle at 1 uCi, iv after 30 mins by gamma counting; assay type: ADME, organism-based; details: in vivo, 0.5 h; in short: as §1
Blood [13] = test: Biodistribution in Kunming mouse blood at 1 uCi, iv after 30 mins by gamma counting; assay type: ADME, organism-based; details: in vivo, 0.5 h; in short: as §1
Brain [14] = test: Biodistribution in Kunming mouse brain at 1 uCi, iv after 2 mins by gamma counting; assay type: ADME, organism-based; details: in vivo; in short: as §1
Blood [15] = test: Biodistribution in Kunming mouse blood at 1 uCi, iv after 2 mins by gamma counting; assay type: ADME, organism-based; details: in vivo; in short: as §1
Heart [16] = test: Biodistribution in Kunming mouse heart at 1 uCi, iv after 120 mins by gamma counting; assay type: ADME, organism-based; details: in vivo, 2 h; in short: as §1
Heart [17] = test: Biodistribution in Kunming mouse heart at 1 uCi, iv after 30 mins by gamma counting; assay type: ADME, organism-based; details: in vivo, 0.5 h; in short: as §1
Heart [18] = test: Biodistribution in Kunming mouse heart at 1 uCi, iv after 60 mins by gamma counting; assay type: ADME, organism-based; details: in vivo, 1 h; in short: as §1
Stomach [19] = test: Biodistribution in Kunming mouse stomach assessed per organ at 1 uCi, iv after 2 mins by gamma counting; assay type: ADME, organism-based; details: in vivo; in short: as §1
Liver [20] = test: Biodistribution in Kunming mouse liver at 1 uCi, iv after 120 mins by gamma counting; assay type: ADME, organism-based; details: in vivo, 2 h; in short: as §1
Lung [21] = test: Biodistribution in Kunming mouse lung at 1 uCi, iv after 120 mins by gamma counting; assay type: ADME, organism-based; details: in vivo, 2 h; in short: as §1
Lung [22] = test: Biodistribution in Kunming mouse lung at 1 uCi, iv after 60 mins by gamma counting; assay type: ADME, organism-based; details: in vivo, 1 h; in short: as §1
Liver [23] = test: Biodistribution in Kunming mouse liver at 1 uCi, iv after 2 mins by gamma counting; assay type: ADME, organism-based; details: in vivo; in short: as §1
Liver [24] = test: Biodistribution in Kunming mouse liver at 1 uCi, iv after 15 mins by gamma counting; assay type: ADME, organism-based; details: in vivo, 0.25 h; in short: as §1
Spleen [25] = test: Biodistribution in Kunming mouse spleen at 1 uCi, iv after 120 mins by gamma counting; assay type: ADME, organism-based; details: in vivo, 2 h; in short: as §1
Brain [26] = test: Biodistribution in Kunming mouse brain at 1 uCi, iv after 30 mins by gamma counting; assay type: ADME, organism-based; details: in vivo, 0.5 h; in short: as §1
Spleen [27] = test: Biodistribution in Kunming mouse spleen at 1 uCi, iv after 15 mins by gamma counting; assay type: ADME, organism-based; details: in vivo, 0.25 h; in short: as §1
Kidney [28] = test: Biodistribution in Kunming mouse kidney at 1 uCi, iv after 60 mins by gamma counting; assay type: ADME, organism-based; details: in vivo, 1 h; in short: as §1
Lung [29] = test: Biodistribution in Kunming mouse lung at 1 uCi, iv after 2 mins by gamma counting; assay type: ADME, organism-based; details: in vivo; in short: as §1
Heart [30] = test: Biodistribution in Kunming mouse heart at 1 uCi, iv after 2 mins by gamma counting; assay type: ADME, organism-based; details: in vivo; in short: as §1
Stomach [31] = test: Biodistribution in Kunming mouse stomach assessed per organ at 1 uCi, iv after 60 mins by gamma counting; assay type: ADME, organism-based; details: in vivo, 1 h
Muscle tissue [32] = test: Biodistribution in Kunming mouse muscle at 1 uCi, iv after 2 mins by gamma counting; assay type: ADME, organism-based; details: in vivo; in short: as §1
Heart [33] = test: Biodistribution in Kunming mouse heart at 1 uCi, iv after 15 mins by gamma counting; assay type: ADME, organism-based; details: in vivo, 0.25 h; in short: as §1
[34] = Octanol-phosphate buffer partition coefficient, log D of the compound at pH 7.4; assay type: physicochemical
In short: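 Radiotracer added to premixed n-octanol (3 g) and PBS (0.05 M, pH 7.4; 3 g), and partitioned between the two phases.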

Kidney [35] = test: Biodistribution in Kunming mouse kidney at 1 uCi, iv after 15 mins by gamma counting; assay type: ADME, organism-based; details: in vivo, 0.25 h; in short: as §1
Liver [36] = test: Biodistribution in Kunming mouse liver at 1 uCi, iv after 30 mins by gamma counting; assay type: ADME, organism-based; details: in vivo, 0.5 h; in short: as §1
Lung [37] = test: Biodistribution in Kunming mouse lung at 1 uCi, iv after 30 mins by gamma counting; assay type: ADME, organism-based; details: in vivo, 0.5 h; in short: as §1
Kidney [38] = test: Biodistribution in Kunming mouse kidney at 1 uCi, iv after 30 mins by gamma counting; assay type: ADME, organism-based; details: in vivo, 0.5 h; in short: as §1
Muscle tissue [39] = test: Biodistribution in Kunming mouse muscle at 1 uCi, iv after 60 mins by gamma counting; assay type: ADME, organism-based; details: in vivo, 1 h; in short: as §1
Brain [40] = test: Biodistribution in Kunming mouse brain at 1 uCi, iv after 60 mins by gamma counting; assay type: ADME, organism-based; details: in vivo, 1 h; in short: as §1
Lung [41] = test: Biodistribution in Kunming mouse lung at 1 uCi, iv after 15 mins by gamma counting; assay type: ADME, organism-based; details: in vivo, 0.25 h; in short: as §1
Spleen [42] = test: Biodistribution in Kunming mouse spleen at 1 uCi, iv after 60 mins by gamma counting; assay type: ADME, organism-based; details: in vivo, 1 h; in short: as §1
Stomach [43] = test: Biodistribution in Kunming mouse stomach assessed per organ at 1 uCi, iv after 15 mins by gamma counting; assay type: ADME, organism-based; details: in vivo, 0.25 h; in short: as §1
Muscle tissue [44] = test: Biodistribution in Kunming mouse muscle at 1 uCi, iv after 120 mins by gamma counting; assay type: ADME, organism-based; details: in vivo, 2 h; in short: as §1
Liver [45] = test: Biodistribution in Kunming mouse liver at 1 uCi, iv after 60 mins by gamma counting; assay type: ADME, organism-based; details: in vivo, 1 h; in short: as §1
Blood [46] = test: Biodistribution in Kunming mouse blood at 1 uCi, iv after 15 mins by gamma counting; assay type: ADME, organism-based; details: in vivo, 0.25 h; in short: as §1

## COc1ccc(/C=C/c2ccc(-c3ccc([125I])s3)s2)cc1
Blood [1]
  Drug uptake: 6.7 % ID/g
Kidney [2]
  Drug uptake: 6.33 % ID/g
Blood [3]
  Drug uptake: 6.85 % ID/g
Brain [4]
  Drug uptake: 0.59 % ID/g
Brain [5]
  Drug uptake: 0.44 % ID/g
Stomach [6]
  Drug uptake: 5.11 %ID
Kidney [7]
  Drug uptake: 4.82 % ID/g
Spleen [8]
  Drug uptake: 9.14 % ID/g
Stomach [9]
  Drug uptake: 20.22 %ID
Spleen [10]
  Drug uptake: 9.4 % ID/g
Muscle tissue [11]
  Drug uptake: 2.23 % ID/g
Muscle tissue [12]
  Drug uptake: 2.12 % ID/g
Blood [13]
  Drug uptake: 6.18 % ID/g
Brain [14]
  Drug uptake: 0.5 % ID/g
Blood [15]
  Drug uptake: 11.21 % ID/g
Heart [16]
  Drug uptake: 4.18 % ID/g
Heart [17]
  Drug uptake: 5.55 % ID/g
Heart [18]
  Drug uptake: 5.33 % ID/g
Stomach [19]
  Drug uptake: 0.39 %ID
Liver [20]
  Drug uptake: 11 % ID/g
Lung [21]
  Drug uptake: 7.08 % ID/g
Lung [22]
  Drug uptake: 10.45 % ID/g
Liver [23]
  Drug uptake: 45.73 % ID/g
Liver [24]
  Drug uptake: 46.86 % ID/g
Spleen [25]
  Drug uptake: 7.21 % ID/g
Brain [26]
  Drug uptake: 0.39 % ID/g
Spleen [27]
  Drug uptake: 11.2 % ID/g
Kidney [28]
  Drug uptake: 6.42 % ID/g
Lung [29]
  Drug uptake: 26.17 % ID/g
Heart [30]
  Drug uptake: 5.08 % ID/g
Stomach [31]
  Drug uptake: 8.9 %ID
Muscle tissue [32]
  Drug uptake: 1.61 % ID/g
Heart [33]
  Drug uptake: 6.25 % ID/g
[34]
  logD: 3.07
Kidney [35]
  Drug uptake: 6.61 % ID/g
Liver [36]
  Drug uptake: 26.91 % ID/g
Lung [37]
  Drug uptake: 12.95 % ID/g
Kidney [38]
  Drug uptake: 5.92 % ID/g
Muscle tissue [39]
  Drug uptake: 3.95 % ID/g
Brain [40]
  Drug uptake: 0.5 % ID/g
Lung [41]
  Drug uptake: 16.37 % ID/g
Spleen [42]
  Drug uptake: 6.38 % ID/g
Stomach [43]
  Drug uptake: 2.6 %ID
Muscle tissue [44]
  Drug uptake: 2.83 % ID/g
Liver [45]
  Drug uptake: 15.74 % ID/g
Blood [46]
  Drug uptake: 7.99 % ID/g
